Series [1] has as its system Human immunodeficiency virus 1. Nature of the series: Binding affinity to covalently-crosslinked hexameric HIV1 capsid protein A14C/E45C/W184A/M185A mutant expressed in Escherichia coli BL21(DE3)RIL assessed as change in melting temperature at 20 uM incubated for 30 mins by thermal shift dye based fluorescence analysis. The method, boiled down:
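Thermal shift: 15 μM CA121 in 50 mM sodium phosphate pH 8.0 with Sypro Orange and compound at 20 μM final or DMSO control. Heated 25 to 95 °C at 0.2 °C/10 s; fluorescence Ex 475–500, Em 520–590 nm. ΔTm = Tm(compound) − T0(DMSO) for CA hexamer melting.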

The nature of series [2]: (§1) Cytotoxicity against human TZM-GFP cells incubated for 72 hrs by XTT assay. The series is classed as cell-based. The note with it: TZM-GFP cells. The method, boiled down:
(§2)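 TZM-GFP cells seeded at 1 × 10^4 per well and exposed continuously to increasing compound concentrations for 72 h. Viable cell number read by XTT proliferation kit. CC50 fitted as log(inhibitor) vs normalized response, variable slope, per independent assay and averaged. Run in duplicate, at least two independent experiments, reported as mean ± standard deviation.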
A general note: Tetrazolium dyes change colour on reduction, which living cells bring about.

Series [3] deals with Human immunodeficiency virus 1. Nature of the series: Antiviral activity against HIV1 NL4-3 infected in human TZM-GFP cells assessed as number of GFP positive cells incubated for 48 hrs by imaging reader. The series is classed as functional, organism-based. Particulars: Human immunodeficiency virus 1, NL4-3, TZM. The gist of the method:
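TZM-GFP cells seeded 1 × 10^4/well and given increasing compound concentrations 24 h later; infected with HIV-1 NL4-3 (MOI = 1) after a further 24 h. Read-out after 48 h: GFP-positive cell counts (LTR-driven) versus DMSO controls. EC50 fitted as log(inhibitor) vs normalized response, variable slope, per experiment and averaged; mean ± SD, duplicates, at least two independent experiments.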

The subject of another series is TZM. Described as §1. The series is classed as cell-based. Particulars: tzm, 72 h. The method, boiled down:
as §2

Series [4] in a line: Stability of the compound in human plasma assessed as half life incubated for 3 hrs by LC-MS/MS analysis. The series is classed as ADME, cell-free.
A short description of series [5]: Metabolic stability at phase 1 in mouse liver microsomes assessed as half life at 1 uM in presence of Cobi-cistat CYP3A inhibitor by LC-MS/MS analysis. The series is classed as ADME, Microsome. (In general: Microsomes from liver hold many membrane-bound enzymes, among them those of drug oxidation.)
Series [6] in a line: Metabolic stability at phase 1 in human liver microsomes assessed as half life at 1 uM in presence of Cobi-cistat CYP3A inhibitor by LC-MS/MS analysis. The series is classed as ADME, Microsome.
Series [7] is described as follows: Metabolic stability at phase 1 in mouse liver microsomes assessed as half life at 1 uM by LC-MS/MS analysis. The series is classed as ADME, Microsome. Particulars: microsomes, 1 µM.
Series [8] can be described thus: Metabolic stability at phase 1 in human liver microsomes assessed as half life at 1 uM by LC-MS/MS analysis. The series is classed as ADME, Microsome.
Series [9] can be described thus: Stability of the compound in mouse plasma assessed as half life incubated for 3 hrs by LC-MS/MS analysis. The series is classed as ADME, cell-free.
Series [10] relates to Human immunodeficiency virus 1. Nature of the series: Antiviral activity against HIV1 NL4-3 infected in human TZM-GFP cells assessed as number of GFP positive cells at 2 uM incubated for 48 hrs by imaging reader. The series is classed as functional. The note with it: Human immunodeficiency virus 1, NL4-3, TZM. The gist of the method:
(§3)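 TZM-GFP cells seeded 1 × 10^4/well; after 24 h medium replaced with compound at the stated single concentration, then 24 h later infected with HIV-1 (MOI = 1). After 48 h, GFP-positive cells counted by imaging and percent inhibition determined versus DMSO controls. Duplicate wells, at least two independent experiments.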

Series [11] relates to Human immunodeficiency virus 1. Nature of the series: Antiviral activity against HIV1 NL4-3 infected in human TZM-GFP cells assessed as number of GFP positive cells at 20 uM incubated for 48 hrs by imaging reader. The series is classed as functional. The note with it: Human immunodeficiency virus 1, NL4-3, TZM. The gist of the method:
as §3

Regarding `Cc1[nH]c2ccccc2c1CC(=O)N[C@@H](Cc1ccccc1)C(=O)N(C)c1cccc(Cl)c1`, the ΔTm (in general, the change in melting temperature against a reference sample) in series [1] was found to be 7.6 °C. Besides, the CC50 – broadly, the concentration giving 50% cytotoxicity – at 72 h in series [2] was less than 50 µM. Also, the EC50 – broadly, the concentration needed to bring the measured effect to its halfway point – in series [3] was 1.2 µM.

Consider `CN(C(=O)[C@H](Cc1ccccc1)NC(=O)Cc1c[nH]c2ccccc12)c1ccccc1`, for which the ΔTm in [1] was found to be 6.1 °C. The cytotoxic concentration (CC50) at 72 h in [2] was greater than 100 µM. Moreover, the EC50 in series [3] was determined as 0.46 µM.

Regarding `CN(C(=O)[C@H](Cc1ccccc1)NC(=O)Cc1c[nH]c2ccccc12)c1ccc(Br)cc1`, the ΔTm in [1] was found to be 8.3 °C. Also, the CC50 in the series with TZM was 45 µM. Also, in series [3], the EC50 turned out to be 0.14 µM. The t1/2 in [4] was greater than 6 h; in [5] it was 0.867 h; in series [6], 2.18 h; in series [7], 42 s; in series [8], 2.1 min; in series [9], greater than 6 h.

For `CN(C(=O)[C@H](Cc1ccccc1)NC(=O)Cc1c[nH]c2ccccc12)c1cccc(F)c1`, in series [1], the thermal shift (ΔTm) stood at 2.5 °C. For the same compound, the inhibition (in general, the percentage by which the read-out fell short of the control) at 2 µM in series [10] was found to be 39%. The CC50 at 72 h in series [2] worked out at 50 µM. In addition, the inhibition at 20 µM in series [11] was 97%.

In the case of `Cc1[nH]c2ccccc2c1CC(=O)N[C@@H](Cc1ccccc1)C(=O)N1CCC[C@H]1C(=O)Nc1ccccc1`, the ΔTm in series [1] was found to be 0.6 °C. The same compound gave a CC50 at 72 h in series [2] greater than 50 µM. The concentration giving a half-maximal response (EC50) in [3] is greater than 20 µM.

In the case of `Cc1[nH]c2ccccc2c1CC(=O)N[C@@H](Cc1cccc(Br)c1)C(=O)N(C)c1ccccc1`, the ΔTm in [1] was 3.4 °C. Further, in series [10], the inhibition at 2 µM was determined as 0%. For the same compound, the CC50 with TZM is less than 50 µM. In series [11], the inhibition at 20 µM was 94%.

Turning to `CN(C(=O)[C@H](Cc1ccccc1)NC(=O)CCc1c[nH]c2ccccc12)c1ccccc1`, in series [1], the ΔTm is 2.3 °C. For the same compound, the inhibition at 2 µM in [10] is 0%. Also, the CC50 with TZM was greater than 50 µM. Besides, in series [11], the inhibition at 20 µM amounted to 98%.
